Test results as given in ChEMBL document CHEMBL5523688, “Selective targeting of human TET1 by cyclic peptide inhibitors: Insights from biochemical profiling” (Bioorg Med Chem, 2024).
Calls of active or inactive are those of the source. No cut-off for these calls is given here.

Assays:
[1] = target: T1, Methylcytosine dioxygenase TET1 (Homo sapiens, UniProt Q8NFU7); assay: Inhibition of N-terminal 3xFlag-tagged recombinant human TET1 catalytic domain (E1418 to V2136 residues) expressed in baculovirus infected Sf9 cells using 5-methylcytosine as substrate preincubated for 10 mins followed by substrate and DNA-cofactor addition measured after 30 mins by Alphascreen assay
Procedure, shortened: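 TET1 catalytic domain (E1418–V2136, Sf9 baculovirus) at 2 nM was preincubated 10 min with inhibitor (1% DMSO) in HEPES 50 mM pH 7.3, 150 mM NaCl, 0.1% BSA, 0.01% Tween-20. Reaction was started with ascorbate 200 µM, Fe(II) 20 µM, 2OG 20 µM and 5mC ssDNA 10 nM, run 30 min, then EDTA-quenched. Anti-5hmC antibody with AlphaScreen beads, 45–60 min, luminescence read. Three independent replicates.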

[2] = target: T1, Methylcytosine dioxygenase TET1; assay: Inhibition of FLAG-tagged human TET1 catalytic domain (E1418 to V2136 residues) expressed in doxycycline induced human U2OS cells assessed as reduction in 5-hydroxymethylcytosine level at 50 to 100 uM incubated for 24 hrs by immunofluorescence assay; format: cell-based; conditions: dose 50-100 µM
Procedure, shortened: (§1)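 U2OS cells stably carrying dox-inducible FLAG-tagged TET1 catalytic domain (E1418–V2136), 5,000/well, seeded 4 h at 37 °C in DMEM with Tet-approved 10% FBS, pen/strep and L-glutamine. Doxycycline 1 µg/mL induction plus compound dosing (1% DMSO final) for 24 h. After fixation, cells were co-stained with anti-5hmC and anti-FLAG antibodies plus DAPI, then imaged. Read-out was mean 5hmC fluorescence in FLAG-positive cells.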

[3] = target: Methylcytosine dioxygenase TET3 (Homo sapiens, UniProt O43151); assay: Inhibition of recombinant human TET3 catalytic domain (E824 to I1795 residues) expressed in baculovirus infected Sf9 cells using 5-methylcytosine as substrate preincubated for 10 mins followed by substrate and DNA-cofactor addition measured after 10 mins by Alphascreen assay
[4] = target: T2, Methylcytosine dioxygenase TET2 (Homo sapiens, UniProt Q6N021); assay: (§2) Inhibition of N-terminal His-tagged recombinant human TET2 catalytic domain LCIdel mutant (D1129 to G1936 residues with Y1481 to N1843 replaced by 3 x GGGGS linker) expressed in Escherichia coli BL21 (DE3) using 5-methylcytosine as substrate preincubated for 10 mins followed by substrate and DNA-cofactor addition measured after 10 mins by Alphascreen assay
[5] = system: Methylcytosine dioxygenase TET2 (Homo sapiens), Q6N021 [UNDEFINED MUTATION]; conditions: time 20.0 min
[6] = species on record: Homo sapiens; assay: Selectivity ratio of pIC50 for inhibition of N-terminal 3xFlag-tagged recombinant human TET1 catalytic domain (E1418 to V2136 residues) expressed in baculovirus infected Sf9 cells to pIC50 for inhibition of N-terminal His-tagged recombinant human TET2 catalytic domain LCIdel mutant (D1129 to G1936 residues with Y1481 to N1843 replaced by 3 x GGGGS linker) expressed in Escherichia coli BL21 (DE3)
[7] = target: T2, Methylcytosine dioxygenase TET2; assay: as §2, with “after 12” for “after 10”, “by SPE-MS analysis” for “by Alphascreen assay”
[8] = target: Methylcytosine dioxygenase TET1 (Mus musculus, UniProt Q3URK3); assay: Inhibition of recombinant mouse TET1 catalytic domain (E1367 to V2039 residues) expressed in baculovirus expression system using 5-methylcytosine as substrate preincubated for 10 mins followed by substrate and DNA-cofactor addition measured after 9 mins by Alphascreen assay
Procedure, shortened: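 Murine Tet1 catalytic domain (E1367–V2039, High Five baculovirus) at 2 nM was preincubated 10 min with inhibitor (1% DMSO) in HEPES 50 mM pH 7.3, NaCl 150 mM, BSA 0.1%, Tween-20 0.01%. Ascorbate 200 µM, Fe(II) 20 µM, 2OG 20 µM and 5mC ssDNA 10 nM were added; reaction ran 9 min, then EDTA-quenched. AlphaScreen anti-5hmC detection by luminescence.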

[9] = target: T1, Methylcytosine dioxygenase TET1; assay: Inhibition of FLAG-tagged human TET1 catalytic domain (E1418 to V2136 residues) expressed in doxycycline induced human U2OS cells incubated for 24 hrs by immunofluorescence assay; format: cell-based; procedure, shortened: as §1
[10] = target: T1, Methylcytosine dioxygenase TET1; assay: Inhibition of FLAG-tagged human TET1 catalytic domain (E1418 to V2136 residues) expressed in doxycycline induced human U2OS cells assessed as reduction in 5-hydroxymethylcytosine level at 30 to 100 uM incubated for 24 hrs by immunofluorescence assay; format: cell-based; conditions: dose 30-100 µM
Procedure, shortened: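 U2OS cells stably carrying dox-inducible FLAG-tagged TET1 catalytic domain were seeded at 5,000/well in DMEM with Tet-approved FBS (10%), penicillin/streptomycin and L-glutamine, then held 4 h at 37 °C. Induction used doxycycline 1 μg/mL alongside compound (1% DMSO final) for 24 h. Cells were fixed, permeabilised, blocked, immunostained (rabbit polyclonal oxidised-cytosine antibody 1:500, anti-FLAG 1:1000, 16 h) and DAPI-counterstained. Mean staining intensity of FLAG-TET1 cells was imaged.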

[11] = Selectivity ratio of pIC50 for inhibition of N-terminal 3xFlag-tagged recombinant human TET1 catalytic domain (E1418 to V2136 residues) expressed in baculovirus infected Sf9 cells to pIC50 for inhibition of recombinant human TET3 catalytic domain (E824 to I1795 residues) expressed in baculovirus infected Sf9 cells

T1 sequence (Q8NFU7 whole entry, the tested form may be a part): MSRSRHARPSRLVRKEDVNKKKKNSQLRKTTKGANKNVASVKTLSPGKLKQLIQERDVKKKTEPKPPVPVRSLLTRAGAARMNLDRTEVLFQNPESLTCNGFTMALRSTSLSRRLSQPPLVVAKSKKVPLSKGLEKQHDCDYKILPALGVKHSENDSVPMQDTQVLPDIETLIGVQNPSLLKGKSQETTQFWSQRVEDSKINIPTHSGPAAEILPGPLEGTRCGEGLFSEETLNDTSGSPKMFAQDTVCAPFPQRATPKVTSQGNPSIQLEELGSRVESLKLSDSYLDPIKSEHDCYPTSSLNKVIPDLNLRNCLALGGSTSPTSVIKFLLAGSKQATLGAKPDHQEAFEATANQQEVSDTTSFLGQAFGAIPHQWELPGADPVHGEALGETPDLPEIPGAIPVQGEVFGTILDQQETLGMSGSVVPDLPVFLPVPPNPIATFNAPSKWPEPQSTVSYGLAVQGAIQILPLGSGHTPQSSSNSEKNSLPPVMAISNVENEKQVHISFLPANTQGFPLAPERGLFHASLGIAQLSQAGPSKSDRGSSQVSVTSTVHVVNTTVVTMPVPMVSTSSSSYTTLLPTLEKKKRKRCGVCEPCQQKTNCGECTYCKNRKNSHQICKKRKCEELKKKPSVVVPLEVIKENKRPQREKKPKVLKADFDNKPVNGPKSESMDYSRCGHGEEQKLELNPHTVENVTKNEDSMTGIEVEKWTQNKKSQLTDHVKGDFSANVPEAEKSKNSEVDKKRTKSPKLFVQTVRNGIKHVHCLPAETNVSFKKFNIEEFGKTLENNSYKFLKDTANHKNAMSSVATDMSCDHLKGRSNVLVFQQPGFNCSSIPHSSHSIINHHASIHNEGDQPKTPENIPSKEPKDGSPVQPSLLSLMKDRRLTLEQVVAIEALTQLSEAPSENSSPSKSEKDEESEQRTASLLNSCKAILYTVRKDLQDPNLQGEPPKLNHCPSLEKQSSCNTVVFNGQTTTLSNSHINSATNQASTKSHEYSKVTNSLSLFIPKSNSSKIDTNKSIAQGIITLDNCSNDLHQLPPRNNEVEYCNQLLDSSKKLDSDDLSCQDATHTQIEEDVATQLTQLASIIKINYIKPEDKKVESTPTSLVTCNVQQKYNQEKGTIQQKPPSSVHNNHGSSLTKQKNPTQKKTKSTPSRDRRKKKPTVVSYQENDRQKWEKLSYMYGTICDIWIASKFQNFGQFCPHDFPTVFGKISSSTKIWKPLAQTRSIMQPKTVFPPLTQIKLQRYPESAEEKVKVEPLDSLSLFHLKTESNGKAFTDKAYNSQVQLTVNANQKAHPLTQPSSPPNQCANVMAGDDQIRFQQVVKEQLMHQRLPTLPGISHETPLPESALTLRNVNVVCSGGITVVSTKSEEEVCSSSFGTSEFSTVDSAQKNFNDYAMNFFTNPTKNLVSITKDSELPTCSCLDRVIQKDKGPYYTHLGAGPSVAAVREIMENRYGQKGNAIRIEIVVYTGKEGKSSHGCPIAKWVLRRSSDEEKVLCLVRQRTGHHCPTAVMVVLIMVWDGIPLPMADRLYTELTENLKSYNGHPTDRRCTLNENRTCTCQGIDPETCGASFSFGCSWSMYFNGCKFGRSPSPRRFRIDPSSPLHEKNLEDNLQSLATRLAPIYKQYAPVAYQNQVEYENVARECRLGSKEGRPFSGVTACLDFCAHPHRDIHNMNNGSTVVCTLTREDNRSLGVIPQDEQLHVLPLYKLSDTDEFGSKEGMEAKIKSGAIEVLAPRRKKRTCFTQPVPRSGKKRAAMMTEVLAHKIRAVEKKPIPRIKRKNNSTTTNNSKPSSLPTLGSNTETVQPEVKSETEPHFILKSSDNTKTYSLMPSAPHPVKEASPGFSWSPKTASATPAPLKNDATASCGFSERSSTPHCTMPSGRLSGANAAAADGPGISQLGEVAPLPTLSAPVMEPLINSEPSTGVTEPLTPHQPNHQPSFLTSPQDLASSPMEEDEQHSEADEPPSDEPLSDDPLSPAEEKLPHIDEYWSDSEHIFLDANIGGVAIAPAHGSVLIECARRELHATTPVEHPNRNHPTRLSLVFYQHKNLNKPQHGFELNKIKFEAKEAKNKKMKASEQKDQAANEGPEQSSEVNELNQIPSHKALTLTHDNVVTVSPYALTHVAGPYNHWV

IC50 ([1]; read-out: IC50) | IC50 ([1]; read-out: pIC50 (converted)) | inhibition [2] | IC50 ([3]; read-out: IC50) | IC50 ([3]; read-out: pIC50 (converted)) | IC50 [9] | SMILES | pIC50 [4] | deltapIC50 [5] | Ratio pIC50 [6] | pIC50 [7] | IC50 [8] | inhibition [10] | Ratio pIC50 [11]
250 nM | 18.2 nM | Active | > 100000 nM | 182 nM |  | CC[C@H](C)[C@@H]1NC(=O)[C@H](CC(C)C)NC(=O)[C@@H](Cc2ccc(O)cc2)NC(=O)CSC[C@H](C(=O)N[C@@H](Cc2ccc(O)cc2)C(=O)NCC(=O)N[C@@H](CCCNC(=N)N)C(=O)N[C@@H](CCCCN)C(=O)N[C@@H](CCCCN)C(=O)N[C@@H](CCCNC(=N)N)C(=O)N[C@@H](CCCNC(=N)N)C(=O)N[C@@H](CCC(N)=O)C(=O)N[C@@H](CCCNC(=N)N)C(=O)N[C@@H](CCCNC(=N)N)C(N)=O)NC(=O)[C@H](CO)NC(=O)[C@H](Cc2c[nH]cn2)NC(=O)[C@H](CCC(=O)O)NC(=O)[C@H](Cc2c[nH]c3ccccc23)NC(=O)[C@H](Cc2c[nH]c3ccccc23)NC(=O)[C@H]([C@@H](C)O)NC(=O)[C@H](Cc2ccc(O)cc2)NC(=O)[C@H](Cc2ccc(O)cc2)NC(=O)[C@H](C)NC(=O)[C@H](Cc2ccc(O)cc2)NC1=O | 6.91 |  |  |  |  |  | 
 | 562 nM |  |  |  | 22000 nM | O=C(O)c1ccc(O)c2ncccc12 |  | 0.07 |  |  | 427 nM |  | 
 | 251 nM |  |  | > 100000 nM |  | N=C(N)NCCC[C@H](NC(=O)[C@H](CCCNC(=N)N)NC(=O)[C@H](CCCNC(=N)N)NC(=O)[C@H](CCCNC(=N)N)NC(=O)[C@H](CCCNC(=N)N)NC(=O)[C@H](CCCNC(=N)N)NC(=O)[C@H](CCCNC(=N)N)NC(=O)[C@@H](N)CCCNC(=N)N)C(=O)O | 6.45 |  |  |  |  | Active | 
 | 407 nM |  |  | 23400 nM |  | CC[C@H](C)[C@@H]1NC(=O)[C@H](CC(C)C)NC(=O)[C@@H](Cc2ccc(O)cc2)NC(=O)CSC[C@@H](C(=O)NCC(=O)N[C@@H](CO)C(=O)NCC(=O)N[C@@H](CO)C(=O)N[C@@H](CC(=O)O)C(=O)N[C@@H](Cc2ccc(O)cc2)C(=O)N[C@@H](CCCCN)C(=O)N[C@@H](CC(=O)O)C(=O)N[C@@H](CC(=O)O)C(=O)N[C@@H](CC(=O)O)C(=O)N[C@@H](CC(=O)O)C(=O)N[C@@H](CCCCN)C(N)=O)NC(=O)[C@H](CO)NC(=O)[C@H](Cc2c[nH]cn2)NC(=O)[C@H](CCC(=O)O)NC(=O)[C@H](Cc2c[nH]c3ccccc23)NC(=O)[C@H](Cc2c[nH]c3ccccc23)NC(=O)[C@H]([C@@H](C)O)NC(=O)[C@H](Cc2ccc(O)cc2)NC(=O)[C@H](Cc2ccc(O)cc2)NC(=O)[C@H](C)NC(=O)[C@H](Cc2ccc(O)cc2)NC1=O | 4.59 |  |  |  |  |  | 58

SMILES | IC50 ([1]; read-out: IC50) | IC50 ([1]; read-out: pIC50 (converted)) | inhibition [2] | IC50 ([3]; read-out: IC50) | IC50 ([3]; read-out: pIC50 (converted)) | IC50 [9] | pIC50 [4] | deltapIC50 [5] | Ratio pIC50 [6] | pIC50 [7] | IC50 [8] | inhibition [10] | Ratio pIC50 [11]
CC[C@H](C)[C@@H]1NC(=O)[C@H](CC(C)C)NC(=O)[C@H](Cc2c[nH]c3ccccc23)NC(=O)[C@H](Cc2c[nH]c3ccccc23)NC(=O)[C@H]([C@@H](C)O)NC(=O)[C@H](Cc2ccc(O)cc2)NC(=O)[C@H](CC(C)C)NC(=O)[C@H](C)NC(=O)[C@H](Cc2ccc(O)cc2)NC(=O)[C@H](CCC(=O)O)NC(=O)[C@H](CCCNC(=N)N)NC(=O)[C@@H](Cc2ccc(O)cc2)NC(=O)CSC[C@@H](C(N)=O)NC(=O)[C@H](CCC(N)=O)NC1=O |  | 204 nM |  |  | 49000 nM |  | 4.38 | 1.22 | 12 | 5.6 | 45700 nM |  | 
N=C(N)NCCC[C@H](NC(=O)[C@H](CCCNC(=N)N)NC(=O)[C@H](CCCNC(=N)N)NC(=O)[C@H](CCC(N)=O)NC(=O)[C@H](CCCNC(=N)N)NC(=O)[C@H](CCCNC(=N)N)NC(=O)[C@H](CCCCN)NC(=O)[C@H](CCCCN)NC(=O)[C@H](CCCNC(=N)N)NC(=O)CNC(=O)[C@@H](N)Cc1ccc(O)cc1)C(=O)O |  | 1150 nM |  |  | > 100000 nM |  | 5.39 |  |  |  |  | Active | 
